# Experimental data taken from PMC8164216 (Pharmaceutical research, 2019).
# Several values for one entry are separate records, joined by “and”; a condition that tells them apart may be missing. Equal values may be shown once. Marks after values point to notes of the source that are not given here.
# Assays:
# [1] = breast tumor xenograft study; cited from earlier work
# MCT1 [2] = target: T1, MCT1 (Mus musculus, UniProt P53986); experiment: Full TMDD model; format: in vivo, Female BALB/c mice
# T1 sequence (P53986 1-493): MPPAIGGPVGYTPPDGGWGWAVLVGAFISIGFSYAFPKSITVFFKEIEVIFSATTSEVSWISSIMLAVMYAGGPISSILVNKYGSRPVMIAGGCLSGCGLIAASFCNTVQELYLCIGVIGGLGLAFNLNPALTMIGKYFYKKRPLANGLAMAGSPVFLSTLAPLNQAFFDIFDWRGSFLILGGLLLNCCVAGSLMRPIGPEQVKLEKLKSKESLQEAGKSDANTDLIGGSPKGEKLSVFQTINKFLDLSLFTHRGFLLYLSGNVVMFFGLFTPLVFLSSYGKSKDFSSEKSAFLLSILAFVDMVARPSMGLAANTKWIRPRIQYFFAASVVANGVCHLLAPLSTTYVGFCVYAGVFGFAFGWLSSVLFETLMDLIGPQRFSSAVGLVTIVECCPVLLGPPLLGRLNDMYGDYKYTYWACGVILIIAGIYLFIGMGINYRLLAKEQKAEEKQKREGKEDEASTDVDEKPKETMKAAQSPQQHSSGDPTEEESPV
# T1 sequence (P18572 140-389 partner limits assumed): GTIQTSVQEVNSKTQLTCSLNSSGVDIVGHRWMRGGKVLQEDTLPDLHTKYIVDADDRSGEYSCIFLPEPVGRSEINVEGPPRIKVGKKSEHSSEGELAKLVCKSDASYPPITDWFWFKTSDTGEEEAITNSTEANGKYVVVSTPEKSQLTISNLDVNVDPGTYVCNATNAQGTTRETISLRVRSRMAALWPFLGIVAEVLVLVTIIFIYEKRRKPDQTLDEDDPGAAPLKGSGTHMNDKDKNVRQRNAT
# MCT1 [3] = conditions: murine 4T1 cells; cited from earlier work
# [4] = Compartmental PK modeling, full TMDD model; format: in vivo, Female BALB/c mice
# [5] = Pharmacokinetic study in mice, non-compartmental analysis; format: in vivo, Female BALB/c mice
# How it was run: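 Mice were dosed IV by tail vein (10, 50, 100 mg/kg) or by oral gavage (100 mg/kg), in 20% w/v cyclodextrin-saline. Plasma from terminal cardiac puncture (n = 3–4/time point; 15 min–24 h IV, 10 min–24 h oral) was quantified by LC/MS/MS (LLOQ 0.15 ng/mL). Naïve-pooled non-compartmental analysis assumed 19 g body weight. AUC was by trapezoidal method, extrapolated to infinity. Fold change is relative to the 10 mg/kg IV dose.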
# [6] = Compartmental PK modeling with enterohepatic cycling and M-M elimination; format: in vivo, Female BALB/c mice; conditions: for Vp: simultaneous fit of IV and oral data; for Vmax / Km: M-M elimination; for CLb: clearance to bile compartment; for Km: female, BALB/c, mouse, plasma, other: intravenous and oral, fitted simultaneously
# How it was run: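 Female BALB/c mice (18–20 g) got the test compound in 20% w/v cyclodextrin in normal saline, by tail-vein IV (10, 50, 100 mg/kg) or oral gavage (100 mg/kg). Terminal cardiac blood (isoflurane, lithium heparin; n = 3–4/time point) was taken to 24 h, and plasma was assayed by LC/MS/MS. Naïve-pooled IV and oral data were fitted together by maximum likelihood to enterohepatic-cycling models with lag time and Michaelis-Menten elimination.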
# MCT2 = conditions: to a lesser extent than MCT1; cited from earlier work
# MCT1 [7] = conditions: cited from earlier work
# [8] = female, BALB/c, mouse, plasma, iv, 10 mg/kg
# [9] = female, BALB/c, mouse, plasma, iv, 50 mg/kg
# [10] = female, BALB/c, mouse, plasma, iv, 100 mg/kg
# [11] = female, BALB/c, mouse, plasma, po, 100 mg/kg
structure (smiles),measurement,setting,value
"Cc1[nH]nc(C(F)(F)F)c1Cc1sc2c(c1C(=O)N1C[C@](C)(O)CO1)c(=O)n(C)c(=O)n2C(C)C [AZD3965, 5-[(4S)-4-hydroxy-4-methyl-1,2-oxazolidine-2-carbonyl]-1-isopropyl-3-methyl-6-{[3-methyl-5-(trifluoromethyl)-2H-pyrazol-4-yl]methyl}thieno[2,3-d]pyrimidine-2,4-dione]",concentration in 4T1 tumor versus plasma,[1],25.5 fold
same,Rtotal (total transporter concentration),MCT1 [2]; Model C,54.8 ± 4.90 μg/ml and 54.8 ± 4.90 (8.92) μg/ml
same,kon,"MCT1 [2]; Model C, converted based on the molecular weight",6.21 ± 5.92 (95. 3) μM^−1 h^−1
same,koff,MCT1 [2]; mouse,0.00641 s⁻¹
same,duration of inhibition of L-lactate uptake,MCT1 [3],up to 5 h
same,pre-incubation period for maximal inhibition of L-lactate uptake,MCT1 [3],5 min
same,ka,[4]; Model C,34.4 ± 4.80 (14.0) h^−1
same,kpt,[4]; Model C,0.302 ± 0.074 (24.7) h^−1
same,ktp,[4]; Model C,0.452 ± 0.041 (9.12) h^−1
same,Vp,"[4]; Model C (full TMDD model), fixed",2.04 ml and 2.04 (Fixed) ml
same,Vc/F,"[5]; IV 10 mg/kg, mice (19 g)",53.4 mL
same,"AUC0−∞, fold change from the lowest IV dose",[5]; IV 50 mg/kg vs 10 mg/kg,8.36 fold
same,"CL, fold change from the lowest IV dose",[5]; IV 50 mg/kg vs 10 mg/kg,0.50 fold
same,"Cmax, fold change from the lowest IV dose",[5]; IV 50 mg/kg vs 10 mg/kg,7.49 fold
same,"Vss, fold change from the lowest IV dose",[5]; IV 50 mg/kg vs 10 mg/kg,0.58 fold
same,"t1/2, fold change from the lowest IV dose",[5]; IV 50 mg/kg vs 10 mg/kg,0.89 fold
same,"λz, fold change from the lowest IV dose",[5]; IV 50 mg/kg vs 10 mg/kg,1.12 fold
same,Vc/F,"[5]; IV 50 mg/kg, mice (19 g)",31.0 mL
same,"AUC0−∞, fold change from the lowest IV dose",[5]; IV 100 mg/kg vs 10 mg/kg,17.5 fold
same,"CL, fold change from the lowest IV dose",[5]; IV 100 mg/kg vs 10 mg/kg,0.47 fold
same,"Cmax, fold change from the lowest IV dose",[5]; IV 100 mg/kg vs 10 mg/kg,13.6 fold
same,"Vss, fold change from the lowest IV dose",[5]; IV 100 mg/kg vs 10 mg/kg,0.65 fold
same,"t1/2, fold change from the lowest IV dose",[5]; IV 100 mg/kg vs 10 mg/kg,0.87 fold
same,"λz, fold change from the lowest IV dose",[5]; IV 100 mg/kg vs 10 mg/kg,1.16 fold
same,Vc/F,"[5]; IV 100 mg/kg, mice (19 g)",34.6 mL
same,AUC(0-inf),[5]; [8],4940 ng·h/mL
same,Cmax,[5]; [8],4020 ng/mL
same,Vd,[5]; [8],0.0442 L
same,clearance,[5]; [8],0.773 mL/min
same,concentration at 24 h,[5]; [8],0.285 ng/mL
same,half-life,[5]; [8],2.91 h
same,k el,[5]; [8],6.61e-05 s⁻¹
same,AUC(0-inf),[5]; [9],41300 ng·h/mL
same,Cmax,[5]; [9],30100 ng/mL
same,Vd,[5]; [9],0.0256 L
same,clearance,[5]; [9],0.383 mL/min
same,half-life,[5]; [9],2.6 h
same,k el,[5]; [9],7.39e-05 s⁻¹
same,AUC(0-inf),[5]; [10],86400 ng·h/mL
same,Cmax,[5]; [10],54500 ng/mL
same,Vd,[5]; [10],0.0286 L
same,clearance,[5]; [10],0.367 mL/min
same,half-life,[5]; [10],2.51 h
same,k el,[5]; [10],7.64e-05 s⁻¹
same,bioavailability,"[5]; female, BALB/c, mouse, plasma, oral, 100 mg/kg",82.7%
same,AUC(0-inf),[5]; [11],71400 ng·h/mL
same,Cmax,[5]; [11],30300 ng/mL
same,Tmax,[5]; [11],0.333 h
same,half-life,[5]; [11],4.46 h
same,k el,[5]; [11],4.33e-05 s⁻¹
same,CL/F,"[5]; oral 100 mg/kg, mice (19 g)",26.6 mL/h
same,Vc/F,"[5]; oral 100 mg/kg, mice (19 g)",171 mL
same,CLd,[6]; Model A,0.332 ± 0.064 (19.3) ml/h
same,F,[6]; Model A,1.00 ± 0.003 (0.32)
same,ka,[6]; Model A,3.39 ± 1.11 (32.7) h^−1
same,Vp,[6]; Model A (EHC model),48.6 ± 5.86 (12.1) ml
same,Vmax,[6]; Model A,26.4 ± 8.30 (31.7) μg/h
same,CLb,[6]; Model A,0.529 ± 0.074 (13.9) ml/h
same,ko,"[6]; Model A, first-order rate constant of release from bile",0.0015 ± 0.0004 ^a (29.0) h^−1
same,Tlag,"[6]; Model A, fixed in final estimation",5.92 (Fixed) h
same,CLd,[6]; Model B,0.023 ± 0.003 (11.1) ml/h
same,F,[6]; Model B,0.998 ± 0.003 (0.31)
same,ka,[6]; Model B,5.13 ± 1.98 (38.6) h^−1
same,Vp,[6]; Model B (simplified EHC model),55.8 ± 5.20 (9.35) ml
same,Tlag.iv,"[6]; Model B, IV",6.00 ± 0.0006 (0.01) h
same,Vmax,[6]; Model B,411 ± 42.0 (10.3) μg/h
same,CLb,[6]; Model B,0.178 ± 0.019 (10.8) ml/h
same,Tlag.po,"[6]; Model B, oral",5.90 ± 0.06 (1.05) h
same,ko,"[6]; Model B, zero-order rate constant of release from bile",0.386 ± 0.146 ^b (37.9) ng/h
same,Km,[6]; Model A,9.59 ± 4.63 µg/mL
same,Km,[6]; Model B,385 ± 58 µg/mL
same,activity against MCT2,MCT2,some activity
same,Ki,MCT1 [7],1.6 nM
